Results reported in ChEMBL document CHEMBL3243974, “Cyclic analogues of luteinizing hormone-releasing hormone with significant biological activities” (1978).

Legend:
Assay type in all cases: functional
Rattus norvegicus [1] = species: Rattus norvegicus; assay: Stimulation of luteinizing hormone release in ovariectomized rat assessed as serum luteinizing hormone level at 250 ng pretreated with estrogen and progesterone by radioimmunoassay relative to control
In short: (§1)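 Ovariectomized rats pretreated with estrogen and progesterone, then given peptide at two doses (250 and 1000 ng). Saline alone and synthetic LH-RH at 2.5 and 10 ng served as comparators. Serum LH was measured by radioimmunoassay and reported in ng/mL ± SE.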

Rattus norvegicus [2] = species: Rattus norvegicus; assay: Stimulation of luteinizing hormone release in ovariectomized rat assessed as serum luteinizing hormone level at 1000 ng pretreated with estrogen and progesterone by radioimmunoassay relative to control; in short: as §1
Rattus norvegicus [3] = species: Rattus norvegicus; assay: Stimulation of luteinizing hormone release in ovariectomized rat at 1000 ng pretreated with estrogen and progesterone by radioimmunoassay relative to LH-RH
In short: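 Ovariectomized rats primed with estrogen and progesterone received peptide at 250 and 1000 ng, with saline and synthetic LH-RH (2.5 and 10 ng) as references. Serum LH was measured by radioimmunoassay. Activity is expressed as % of synthetic LH-RH (taken as 100) with 95% confidence limits.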

Row | SMILES | Activity (Rattus norvegicus [1]) | Activity (Rattus norvegicus [2]) | Activity (Rattus norvegicus [3])
1 | CC(C)C[C@@H]1NC(=O)[C@@H](C)NC(=O)[C@H](Cc2ccc(O)cc2)NC(=O)[C@H](CO)NC(=O)[C@H](Cc2c[nH]c3ccccc23)NC(=O)[C@H](Cc2cnc[nH]2)NC(=O)CCNC(=O)CNC(=O)[C@@H]2CCCN2C(=O)[C@H](CCCNC(=N)N)NC1=O | 206.67 ng/mL | 364.59 ng/mL | 1.2%
2 | CC(C)C[C@H](NC(=O)[C@@H](C)NC(=O)[C@H](Cc1ccc(O)cc1)NC(=O)[C@H](CO)NC(=O)[C@H](Cc1c[nH]c2ccccc12)NC(=O)[C@H](Cc1cnc[nH]1)NC(=O)CCN)C(=O)N[C@@H](CCCNC(=N)N)C(=O)N1CCC[C@H]1C(=O)NCC(=O)O | 80.74 ng/mL | 65.69 ng/mL | <0.01%
3 | CC(C)C[C@@H]1NC(=O)[C@@H](C)NC(=O)[C@H](Cc2ccc(O)cc2)NC(=O)[C@H](CO)NC(=O)[C@H](Cc2c[nH]c3ccccc23)NC(=O)[C@H](Cc2cnc[nH]2)NC(=O)CCCCCNC(=O)CNC(=O)[C@@H]2CCCN2C(=O)[C@H](CCCNC(=N)N)NC1=O | 151.02 ng/mL | 315.81 ng/mL | 0.65%
